ChEMBL document CHEMBL1123920, “Leukotriene D4 antagonists and 5-lipoxygenase inhibitors. Synthesis of benzoheterocyclic [(methoxyphenyl)amino]oxoalkanoic acid esters” (J Med Chem, 1987)
Blank lines part the entries; values can stand above or below the compound they belong to.

Assays:
[1] = biological target: T1, Polyunsaturated fatty acid 5-lipoxygenase (Rattus norvegicus, UniProt P12527); experiment: (§1) Ability to inhibit Lipoxygenase in vitro was determined
T1 sequence (P12527 whole entry): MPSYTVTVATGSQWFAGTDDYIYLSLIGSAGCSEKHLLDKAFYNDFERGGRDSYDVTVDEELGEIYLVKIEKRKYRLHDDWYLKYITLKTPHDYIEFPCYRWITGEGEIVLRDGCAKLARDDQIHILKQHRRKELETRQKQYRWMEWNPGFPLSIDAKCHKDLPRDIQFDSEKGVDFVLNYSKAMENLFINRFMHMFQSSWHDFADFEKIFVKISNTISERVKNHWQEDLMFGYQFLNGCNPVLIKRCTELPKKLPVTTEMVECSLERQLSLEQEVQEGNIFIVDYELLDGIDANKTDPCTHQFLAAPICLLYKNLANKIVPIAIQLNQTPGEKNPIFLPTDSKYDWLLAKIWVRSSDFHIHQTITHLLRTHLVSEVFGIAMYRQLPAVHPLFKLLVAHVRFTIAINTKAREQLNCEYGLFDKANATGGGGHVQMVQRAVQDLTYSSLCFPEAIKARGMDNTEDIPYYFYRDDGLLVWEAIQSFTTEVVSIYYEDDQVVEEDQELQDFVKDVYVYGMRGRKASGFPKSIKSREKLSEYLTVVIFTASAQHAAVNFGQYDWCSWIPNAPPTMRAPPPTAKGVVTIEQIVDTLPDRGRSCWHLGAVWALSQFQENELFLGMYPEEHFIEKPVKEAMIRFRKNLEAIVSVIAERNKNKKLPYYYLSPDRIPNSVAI

Cavia porcellus = experiment: Ability to inhibit the Ovalbumin induced bronchospasm in guinea pig was determined in vivo at a dose of 50 mg/kg id; assay type: functional; conditions: route intraduodenal
Summary of the method: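 Guinea pigs were challenged with LTD4 or ovalbumin to induce bronchospasm, and test agent was given intraduodenally. Read-out is percent inhibition of bronchospasm. Significance uses a two-tailed Student's t test (p < 0.05). N is the number of treated animals.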

[2] = biological target: T1, Polyunsaturated fatty acid 5-lipoxygenase; experiment: Ability to inhibit the rat Lipoxygenase in vitro was determined
Summary of the method: (§2)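 Source is rat polymorphonuclear leukocyte (PMN) 5-lipoxygenase. IC50 values come from nonlinear regression analysis, significant at p < 0.05.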

[3] = biological target: T1, Polyunsaturated fatty acid 5-lipoxygenase; experiment: as §1; summary of the method: as §2; remark: listed apart in the source
[4] = biological target: T2, Polyunsaturated fatty acid 5-lipoxygenase (Rattus norvegicus) (UniProt P12527); experiment: Ability to inhibit Lipoxygenase in vitro was determined; NA is <50% inhibition at 100 uM; summary of the method: as §2
T2 sequence (whole entry): T1 sequence (P12527 whole entry)

Rattus norvegicus [5] = species on record: Rattus norvegicus; experiment: Tested for metabolic activation counted as mean number of revertants in strains TA98, TA100, TA1535, and TA1538, three plates per treatment at 0.005 mg per plate, with activation provided by S-9 rat liver homogenates in Ames test; assay type: functional, organism-based
Rattus norvegicus [6] = species on record: Rattus norvegicus; experiment: Tested for metabolic activation counted as mean number of revertants in strains TA98, TA100, TA1535, and TA1538, three plates per treatment at 0.005 mg per plate, without activation in the absence of S-9 rat liver homogenates in Ames test; assay type: functional, organism-based
Rattus norvegicus [7] = species on record: Rattus norvegicus; experiment: Tested for metabolic activation counted as mean number of revertants in strains TA98, TA100, TA1535, and TA1538, three plates per treatment at 0.015 mg per plate, without activation in the absence of S-9 rat liver homogenates in Ames test; assay type: functional, organism-based
Rattus norvegicus [8] = species on record: Rattus norvegicus; experiment: Tested for metabolic activation counted as mean number of revertants in strains TA98, TA100, TA1535, and TA1538, three plates per treatment at 0.05 mg per plate, with activation provided by S-9 rat liver homogenates in Ames test; assay type: functional, organism-based
Rattus norvegicus [9] = species on record: Rattus norvegicus; experiment: Tested for metabolic activation counted as mean number of revertants in strains TA98, TA100, TA1535, and TA1538, three plates per treatment at 0.05 mg per plate, without activation in the absence of S-9 rat liver homogenates in Ames test; assay type: functional, organism-based
Rattus norvegicus [10] = species on record: Rattus norvegicus; experiment: Tested for metabolic activation counted as mean number of revertants in strains TA98, TA100, TA1535, and TA1538, three plates per treatment at 0.15 mg per plate, with activation provided by S-9 rat liver homogenates in Ames test; assay type: functional, organism-based
Rattus norvegicus [11] = species on record: Rattus norvegicus; experiment: Tested for metabolic activation counted as mean number of revertants in strains TA98, TA100, TA1535, and TA1538, three plates per treatment at 0.15 mg per plate, without activation in the absence of S-9 rat liver homogenates in Ames test; assay type: functional, organism-based
Rattus norvegicus [12] = species on record: Rattus norvegicus; experiment: Tested for metabolic activation counted as mean number of revertants in strains TA98, TA100, TA1535, and TA1538, three plates per treatment at 0.5 mg per plate, with activation provided by S-9 rat liver homogenates in Ames test; assay type: functional, organism-based
Rattus norvegicus [13] = species on record: Rattus norvegicus; experiment: Tested for metabolic activation counted as mean number of revertants in strains TA98, TA100, TA1535, and TA1538, three plates per treatment at 0.015 mg per plate, with activation provided by S-9 rat liver homogenates in Ames test; assay type: functional, organism-based
[14] = tested on: Cysteinyl leukotriene receptor (Cavia porcellus); experiment: Inhibition of LTD4 induced bronchospasm in guinea pig was determined in at 50 mg/kg i.d.

SMILES: COC(=O)CCC(=O)Nc1cccc(OCc2nc3ccccc3s2)c1
inhibition in vivo at 50 mg/kg (Cavia porcellus): 63% | IC50 [2]: 15.7 µM

SMILES: COC(=O)CCC(=O)Nc1cccc(OCc2nc3ccccc3n2C)c1
inhibition in vivo at 50 mg/kg (Cavia porcellus): 60% | IC50 [3]: 7.2 µM

SMILES: COC(=O)CCC(=O)N(O)c1cccc(OCc2ccc3ccccc3n2)c1
inhibition in vivo at 50 mg/kg (Cavia porcellus): 76% | Mean no. of revertants (Rattus norvegicus [5]): 13 | Mean no. of revertants (Rattus norvegicus [6]): 15 | Mean no. of revertants (Rattus norvegicus [7]): 9 | Mean no. of revertants (Rattus norvegicus [8]): 16 | Mean no. of revertants (Rattus norvegicus [9]): 13 | Mean no. of revertants (Rattus norvegicus [10]): 12 | Mean no. of revertants (Rattus norvegicus [11]): 31 | Mean no. of revertants (Rattus norvegicus [12]): 716 | Mean no. of revertants (Rattus norvegicus [13]): 10 | inhibition [14]: 97%

SMILES: COC(=O)CC(=O)Nc1cccc(OCc2nc3ccccc3n2C)c1
inhibition in vivo at 50 mg/kg (Cavia porcellus): 5% | inhibition [4]: < 50%

SMILES: COC(=O)C1CC(=O)N(c2cccc(OCc3nc4ccccc4s3)c2)C1 (configuration not stated)
IC50 [1]: 14 µM

SMILES: CCCCCC(O)c1cccc(OCc2ccc3ccccc3n2)c1 (configuration not stated) [REV-5901]
inhibition in vivo at 50 mg/kg (Cavia porcellus): 60.2%

The next lines start with results.

IC50 [1]: 30 µM
SMILES: COC(=O)C1CC(=O)N(c2cccc(OCc3nc4ccccc4o3)c2)C1 (configuration not stated)

inhibition [4]: < 50%
SMILES: O=C(O)CCC(=O)Nc1cccc(OCc2nc3ccccc3s2)c1

inhibition [4]: < 50%
SMILES: O=C1CCC(=O)N1c1cccc(OCc2ccc3ccccc3n2)c1
inhibition in vivo at 50 mg/kg (Cavia porcellus): 26% | Mean no. of revertants (Rattus norvegicus [5]): 5 | Mean no. of revertants (Rattus norvegicus [6]): 6 | Mean no. of revertants (Rattus norvegicus [7]): 9 | Mean no. of revertants (Rattus norvegicus [8]): 7 | Mean no. of revertants (Rattus norvegicus [9]): 12 | Mean no. of revertants (Rattus norvegicus [10]): 8 | Mean no. of revertants (Rattus norvegicus [11]): 43 | Mean no. of revertants (Rattus norvegicus [12]): 45 | Mean no. of revertants (Rattus norvegicus [13]): 7

IC50 [1]: 27.1 µM
SMILES: COC(=O)CCC(=O)Nc1cccc(Oc2nc3ccccc3s2)c1
inhibition in vivo at 50 mg/kg (Cavia porcellus): 7%

inhibition [4]: < 50%
SMILES: Cn1c(COc2cccc(N3C(=O)CCC3=O)c2)nc2ccccc21

IC50 [1]: 18.9 µM
SMILES: CCCc1c(OCCCCc2nnn[nH]2)ccc(C(C)=O)c1O [TOMELUKAST]
inhibition in vivo at 50 mg/kg (Cavia porcellus): 79.7%
